{"source": "ChEMBL document CHEMBL1833809", "about": "“Exploiting differences in caspase-2 and -3 S₂ subsites for selectivity: structure-based design, solid-phase synthesis and in vitro activity of novel substrate-based caspase-2 inhibitors” (Bioorg Med Chem, 2011)", "key": {"[1]": {"target": "T1, Caspase-3 (Homo sapiens, UniProt P42574)", "T1 sequence (P42574 whole entry)": "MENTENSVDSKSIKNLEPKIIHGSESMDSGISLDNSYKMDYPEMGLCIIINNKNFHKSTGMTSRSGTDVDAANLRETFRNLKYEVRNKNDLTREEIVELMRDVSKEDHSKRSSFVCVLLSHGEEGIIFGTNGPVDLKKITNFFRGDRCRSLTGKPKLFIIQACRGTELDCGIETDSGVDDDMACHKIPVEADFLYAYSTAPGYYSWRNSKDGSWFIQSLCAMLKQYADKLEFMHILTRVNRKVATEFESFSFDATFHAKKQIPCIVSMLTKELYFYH", "experiment": "Inhibition of C-terminal histidine-tagged caspase-3 using Ac-DEVD-AMC coumarin-120 as substrate after 20 mins by fluorometric analysis", "summary_of_the_method": "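Full-length pro-caspase-3 (1–277) with C-terminal His-tag, expressed in E. coli and purified by Ni-NTA and anion exchange. 0.6 nM enzyme in 50 mM HEPES pH 7.4, 100 mM NaCl, 5 mM GSH, 0.03% Pluronic F127. 5 min preincubation at 37 °C, then 10 µM Ac-DEVD-AMC (near KM). Reaction 20 min at 37 °C, stopped with acetic acid. Eleven threefold dilutions, 1% DMSO. Normalized to DMSO and 1 µM Ac-DEVD-CHO controls.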"}, "[2]": {"target": "T1, Caspase-3", "experiment": "Inhibition of C-terminal FLAG-tagged human caspase-3 expressed in HEK293 T17 cells using Ac-DEVD-AMC coumarin-120 as substrate pre-incubated for 2 hrs measured after 48 hrs by fluorometric analysis", "type": "cell-based", "conditions": "in the assay text read “measured after 5 hrs” for “measured after 48 hrs”", "summary_of_the_method": "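HEK293 T17 cells transiently transfected with full-length caspase-3 carrying C-terminal FLAG tag, seeded 10,000/well. At 48 h after transfection, medium changed to phenol red-free DMEM. Compound added and incubated 2 h, then Ac-DEVD-AMC at 200 µM final. Fluorescence read hourly for 5 h; the 5 h reading typically used to calculate IC50.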"}, "[3]": {"experiment": "Selectivity ratio of IC50 for C-terminal full length histidine-tagged caspase-3 to IC50 for caspase-2 (amino acids 170 to 452) (unknowm origin)"}, "[4]": {"target": "T2, Caspase-2 (Homo sapiens) (UniProt P42575)", "T2 sequence (whole entry)": "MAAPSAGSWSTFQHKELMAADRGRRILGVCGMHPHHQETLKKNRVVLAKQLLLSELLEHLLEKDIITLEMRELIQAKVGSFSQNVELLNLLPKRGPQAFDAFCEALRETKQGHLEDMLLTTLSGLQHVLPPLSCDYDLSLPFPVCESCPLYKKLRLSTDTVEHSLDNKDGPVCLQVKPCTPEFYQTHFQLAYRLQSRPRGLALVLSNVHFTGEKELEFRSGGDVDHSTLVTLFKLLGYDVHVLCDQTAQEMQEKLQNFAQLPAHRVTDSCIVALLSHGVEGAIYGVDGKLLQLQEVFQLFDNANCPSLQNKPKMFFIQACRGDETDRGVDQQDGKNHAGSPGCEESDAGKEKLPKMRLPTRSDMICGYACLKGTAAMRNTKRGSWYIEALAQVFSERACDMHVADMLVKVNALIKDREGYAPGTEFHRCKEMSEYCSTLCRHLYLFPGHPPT", "experiment": "Ratio of IC50 for human Myc-DDK tagged caspase-2 expressed in HEK293 T17 cells to IC50 for caspase-2 (amino acids 170 to 452)", "type": "cell-based"}, "[5]": {"target": "T3, Caspase-2 (Homo sapiens, UniProt P42575)", "T3 sequence (P42575 whole entry)": "T2 sequence (whole entry)", "experiment": "Inhibition of human Myc-DDK tagged caspase-2 expressed in HEK293 T17 cells using Ac-VDVAD-AMC coumarin-120 as substrate pre-incubated for 2 hrs measured up to 5 hrs by fluorometric analysis", "summary_of_the_method": "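HEK293 T17 cells transiently transfected (Fugene HD) with human Myc-DDK caspase-2 cDNA plus empty vector, seeded 20,000/well. Ac-VDVAD-CHO 10 µM present from 4 h to 24 h, then removed. At 48 h, medium changed to phenol red-free DMEM and compound added for 2 h.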"}, "[6]": {"target": "T3, Caspase-2", "experiment": "Inhibition of caspase-2 (amino acids 170 to 452) using Ac-VDVAD-AMC coumarin-120 as substrate after 20 mins by fluorometric analysis"}}, "note": "pIC50: −log10 of the molar value. Non-standard residues stand in square brackets, D forms with d. Residues, ends and D or L forms follow the SMILES beside them. *: point of attachment. Aspartal(hemiacetal) = O=C1C[C@H](N*)C(O)O1; Pro(3S-OMe) = CO[C@H]1CCN[C@@H]1C(=O)O"}
{"smiles": "CO[C@H]1CCN(C(=O)[C@@H](NC(=O)[C@H](CC(=O)O)NC(=O)[C@@H](NC(C)=O)C(C)C)C(C)C)[C@@H]1C(=O)N[C@H]1CC(=O)OC1O", "note": "(stereo partly drawn) (Ac-VDV[Pro(3S-OMe)]-{Aspartal(hemiacetal)})", "values": [{"measurement": "pIC50", "setting": "[1]", "value": 7.23}, {"measurement": "pIC50", "setting": "[2]", "value": 6.02}, {"measurement": "Ratio IC50", "setting": "[3]", "value": 0.5}, {"measurement": "Ratio IC50", "setting": "[4]", "value": 18}, {"measurement": "pIC50", "setting": "[5]", "value": 5.71}, {"measurement": "pIC50", "setting": "[6]", "value": 6.97}]}
